Test results from the RNAGym collection of RNA variant scans (doi:10.1126/science.aae0568).
Variants at the floor of the assay were thinned out.

B1: tRNA (parent)
chain: GUUCCGUUGGCGUAAUGGUAACGCGUCUCCCUCCUAAGGAGAAGACUGCGGGUUCGAGUCCCGUACGGAACG

Variants of: B1
Assay: yeast fitness relative to wild type (ratio to wild type); higher = fitter; tRNA-Arg(CCU), competitive growth, 37 C, YPD
How it was run: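 For this measurement, the tRNA-Arg(CCU) gene was varied by chemical synthesis at a 3% per-site mutation rate across 69 sites, and each variant was placed at the native genomic locus in Saccharomyces cerevisiae. The pooled strains went through a 24-hour competition in YPD at 37°C in six parallel replicates, with amplicons from start and end populations read by 100-nucleotide paired-end sequencing. Darwinian fitness relative to wild type followed from the change in each genotype's frequency. Genotypes needed ≥ 100 starting reads, and estimates < 0.5 were set to 0.5.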

| Variant | yeast fitness |
| --- | --- |
| GGUCCGUUGGCGUAAUGGUAACGCGUCUCCCUCCUAAGGACAAGACUGCGGGUUCGAGUCCCGUCCGGAACG [U2G G41C A65C] | 0.534 |
| GGUCCGUUGGCGUAAUGGUAACGCGUCUCCCUCCUAAGGAGAAAACUGCGCGUUCGAGUCCCGUUCGGAACG [U2G G44A G51C A65U] | ≤ 0.5 |
| GGUCCAUUGGCGUAAUGGUAACGCGUUUCCCUCCUUAGGAGAAGACUGCGGGUUCGAGUCCCGUACGCAACG [U2G G6A C27U A36U G68C] | ≤ 0.5 |
| GGUCCGUUCGCAUAAUGGUAACGCGUCUCCCUCCUAAGGAGCAGAAUGCGGGUUCGAGUCCCGUACGGAACG [U2G G9C G12A A42C C46A] | 0.577 |
| GGUCCGUUCGCGUAAUGGUGACGCGUCUCCCUCCUAAGGAGCAGAGUGUGGGUUCGAGUCCCGUACGAAUCG [U2G G9C A20G A42C C46G C49U G68A A70U] | ≤ 0.5 |
| GGUCCGUUGGCGUAAUGGUAACGCGUCUCCCUCCUAAAGAGAAGACUGCGGCUUCGAGUCACGUACGGAACG [U2G G38A G52C C61A] | 0.555 |
| GGUCCGUUCGCGUAGUGGUAACGCGUCUCCCUCCUAAGGAGAAGACUCCGAGUUCGAGUCCCGUACGGAACG [U2G G9C A15G G48C G51A] | ≤ 0.5 |
| GGUCCCUUGGUGUAAUGGUAACGCGUUUCCCUCCUAAGGAGAAGACUGCGGGUUCGAGUCCCCUACGGAACG [U2G G6C C11U C27U G63C] | ≤ 0.5 |
| GGUCCGUUGGCAUAAUGGUAACGCGUCUCCCUCCUAAGGACAAGACUGCGGGUUCGAGUCCCGUACGGAACG [U2G G12A G41C] | 0.596 |
| GGUCCGUUGGCGUAAUGGUAACGCGUCUCCCUCCUAAGGAGAAAACUGCGGGUUCGAGUCCCGUACGGAACG [U2G G44A] | 0.849 |
| GGUCCGUUCGCGUAUUGGCAACGCGUCUCCCUCCUAAGGAGAAGACUGCGGGUUCGAGUCCCGUACGGAACG [U2G G9C A15U U19C] | ≤ 0.5 |
| GGUCCGUUCGCGUAAUGGUAACGCGUCUCCCUCCUAAGGAGAAGACUGCGGGUUCGAGUCCCGUACGGAACG [U2G G9C] | 0.755 |
| GGUCCGUUGCCGUAAUGGUAACGCGUCUCCCUCCUAAGGAGAAGACUGCGGGUUCGAGUCCCGUCCGGAACG [U2G G10C A65C] | ≤ 0.5 |
| GGUCCGUUCGCGUAAUGGUGACGCGUCUCCCUCCUAAGGAGCGGAGUGUGGGUUCGAGUCCCGUACGGCACG [U2G G9C A20G A42C A43G C46G C49U A69C] | ≤ 0.5 |
| GGUCCGUUCGCGUAAUGGUAACGCGUCUCCCUCCUUAGGAGAAGCCUGCGGGUUCGAGUCCCGUACGGAACG [U2G G9C A36U A45C] | ≤ 0.5 |
| GGUCCGUUCGCAUAAUGGUAACGCGUCUCCCUCCUAAGGAGCAGAAUGCGGGUUCGAGUCCCGCACGGAACG [U2G G9C G12A A42C C46A U64C] | ≤ 0.5 |
| GGUCCGUUAGCGUAAGGGUAACGCGUCUCCCUCCUAAGGAGAAGACUGCGGGUUCGAGUCCUGCACGGAACG [U2G G9A U16G C62U U64C] | ≤ 0.5 |
| GGUCCGUUAGCGUAAUGGUAACGCGUCUCCCUCCUAAGGAGAAGACUGCGGGUUCGAGACCCGUACGGAACG [U2G G9A U59A] | ≤ 0.5 |
| GGUCCGUUGACGUAAUGGUAACGCGUCUCCCUCCUAAGGAGAAGACUGCAGGUUCGAGUCCCGUACGGAACG [U2G G10A G50A] | ≤ 0.5 |

| Variant | yeast fitness |
| --- | --- |
| GGUCCAUUGGCGUAAUGGUAACGCGUCUCCCUCCUAAGGAGAAGACUGGGGGUUCGAGUCCCGUACGGAACG [U2G G6A C49G] | ≤ 0.5 |
| GGUCCAUUGGCGUAAUGGUAACGCGUCUCCCUCCUAAGGAGAAGACUGCGGGGGAGAGUCCCGUACGGAACG [U2G G6A U53G U54G C55A] | ≤ 0.5 |
| GGUCCGUUGGCUUAAUGGUAACGCGUCUCCCUCCUAAGGAGAAGACUGCGGGUUCGAGUCCCGUACGGAACG [U2G G12U] | 1.15 |
| GGUCCGUUGGCGUAAUGGUAACGCGUCUCCCUCCUAAGGAGAAGACUGCGAGUUCGAGUCCCGUACGGAACG [U2G G51A] | 0.805 |
| GGUCCGUUGGCGUAAUGGUAACGCGUCUCCCUCCUAAGGAGAAGACUCCGGGUUCGAGUCCCGUACGGAACG [U2G G48C] | 0.849 |
| GGUCCGUUGGCGUAAUGGUAACGCGUCUCCCUCCUAAGGAGAAGACUACGGGUUCGAGUCCCGUACGGAACG [U2G G48A] | 0.94 |
| GGUCCGUUGCCGUAAUGGUAACGCGUCUCCCUCCUAAGGAGACGACUGCGGGUUCGAGUCCCGUACGGAACG [U2G G10C A43C] | ≤ 0.5 |
| GGUCCGUUGGCGUAAUGGUAACGCGUCUCCCUCCUAAGGAGAAGACUGCGGGUUCGAAUACCGUAGGGAACG [U2G G58A C60A C66G] | 0.562 |
| GGUCCGUUGGCGUAAUGGUAACGCGUCUCCCUCCUAAAGAGAAGACUGCGGGUUCGAGUCCCGUACGGCACG [U2G G38A A69C] | 0.531 |
| GGUCCGUUGGCGUAAUGGUAACGCGUCUCCCUCCUAAGGAGAAGACUGCGAGUUCGAGUUCCGUACGGAACG [U2G G51A C60U] | ≤ 0.5 |
| GGUCCGUUGCCGUAAUGGUAACGCGUCUCCCUCCUAAGGAGAAGACUGCGGGUUCGAGUCCCGUACCGAACG [U2G G10C G67C] | ≤ 0.5 |
| GGUCCGUUGGCGUAAUGAUAACGCGUCUCCCUCCUAAGGCGAAGACUGCGGGUUCGAGUCCCGUACGCAACG [U2G G18A A40C G68C] | ≤ 0.5 |
| GGUCCGUUGGCAUAAUGGUAACGCGUCUCCCUCCUAAGGACAAGACUGCGGGUUCGUGUCCCGUACGGAACG [U2G G12A G41C A57U] | ≤ 0.5 |
| GGUCCGUUCGCGUCAUGGUAACGCGUCUCCCUCCUUAGGAGAAGAAUGCGGGUUCGAGUCCGGUACGGAACG [U2G G9C A14C A36U C46A C62G] | ≤ 0.5 |
| GGUCCGUUGGCGUAAUCGUAACGCGUCUCCCUUCUAAGGAGAAGACAGCGGGUUCGAGUCCCGUACGGAACG [U2G G17C C33U U47A] | 0.535 |
| GGUCCGUUGGCGUAAUAGUAACGCGUCUCCCUGCUAAGCAGAAGACUGCGGGUUUGAGUCCCGUACGGAACG [U2G G17A C33G G39C C55U] | ≤ 0.5 |
| GGUCCGUUGGCGUAAUGGUAACGCGUCUCCCUCCUAAGGAGAAAACUGCGCGUUCGAGUCCCGUACGGAACG [U2G G44A G51C] | ≤ 0.5 |
| GGUCCGUUGGCGUAAUGGUAACGCGUCUCCCUCCUAAGAAGAAGACUGCGGGUUCGAGUCCCGUACGUAACG [U2G G39A G68U] | ≤ 0.5 |
| GGUCCGUUGGCGUAAUGAUAGCGCAUCUCCCUCCUAAGGAGAAGACUGCGCGUUCGAGUCCCGUACGGAACG [U2G G18A A21G G25A G51C] | ≤ 0.5 |
